Bioassay records as filed in PubChem.
Compounds with a hit are over-represented: about 4.1% of the library has one in this group of screens.
hERG protect – compounds protecting human hERG from proarrhythmic drug block | activation (rescue from dofetilide block), less the hit threshold, % at 10 µM | CHO-hERG, FluxOR thallium flux, dofetilide IC70 present | 0.51% of 310,000 active | Q12809 | AID 1511;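 active = activation above the mean of controls blocked by dofetilide plus 5 SD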;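 note: thallium influx through hERG after potassium depolarization seen as dye fluorescence rise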
KCNK9 inh – inhibitors of human KCNK9 two-pore domain potassium channel; Q9NPC2; HEK293 KCNK9, FluxOR thallium flux fluorescence; active compounds read low; B-score at 10 µM; 1.2% of 310,000 active; AID 488922;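 active = ratio B-score over 3 SD below the library mean, with starting fluorescence within 5 SD of its mean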;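 note: negative B-score means less thallium flux so channel inhibition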
KCNK3 block – human KCNK3 channel inhibition, primary screen. O14649. CHO-KCNK3 thallium flux, FluxOR fluorescence; active compounds read low. B-score at 10 µM. 0.84% of 340,000 active. AID 602410;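 active = B-score under library mean minus 4 SD, starting fluorescence ratio at most library mean plus 5 SD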;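 note: more negative B-score means stronger inhibition of thallium flux through KCNK3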
KCNQ1 block – human KCNQ1 channel inhibition; CHO-K1 KCNQ1, FluxOR thallium flux fluorescence; active compounds read high; B-score at 10 µM; 1.3% of 310,000 active; P51787; AID 2642;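 active = compounds whose thallium flux B-score, printed positive for inhibition, exceeds three library SD while starting fluorescence stays within three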;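 note: channel opened by potassium depolarization with thallium stimulus after 20 min compound exposure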
KCNQ1 pot – potentiates or activates the human KCNQ1 potassium channel; P51787; CHO-K1 KCNQ1, thallium flux FluxOR fluorescence; active compounds read high; B-score at 10 µM; 0.35% of 310,000 active;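 active = fluorescence ratio B-score, a plate-corrected score, at least three library SD, with initial intensity B-score within 5 SD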
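Doses: Single concentration per compound, DMSO matched to controls | Test system: KCNQ1-transfected CHO-K1 cells | Timing: 90 min dye loading and 20 min compound exposure, both at room temperature | Measured by: Kinetic FluxOR thallium fluorescence, 10-s 1-Hz baseline, 110-s post-stimulus read | Medium: Assay buffer with matched DMSO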
Cl transport mod – modulates chloride dependent transport by human KCC2 | Q9H2X9 | AID 1456 | B-score of Tl+ flux slope (higher = more flux/activation; lower = inhibition) at 10 µM | 2.2% of 190,000 active | KCC2 cells, thallium flux FluoZin-2 fluorescence;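 active = thallium flux slope and its plate-corrected score both differing from the plate sample mean at a set confidence after two filtering rounds, in either direction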;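 note: slope of fluorescence scaled to starting intensity during 10 to 20 s after thallium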
KCNK9 inh conf – confirmation of human KCNK9 potassium channel inhibitors. shares compounds with KCNK9 inh. AID 492992. inhibition, % at 10 µM. HEK293 KCNK9 cells, FluxOR thallium flux fluorescence. 43% of 4,900 active;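 active = thallium signal inhibited by more than 5 SD of the compound-free buffer control wells, on both duplicate plates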;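 note: 0% = assay buffer control wells without compound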
Kir2-1 spec – mouse Kir2.1 off-target activity of KCNK9 modulators | Kir2.1 cells, FluxOR thallium flux fluorescence | inhibition, % at 10 µM | shares compounds with KCNK9 inh | AID 492993 | 4% of 4,900 active;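 active = thallium signal drop more than 5 SD beyond the mean of the no-compound control wells, seen in both duplicate plates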;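 note: signal is fluorescence rise after thallium addition divided by baseline fluorescence; plate controls were assay buffer only for no effect and full block by chlorpromazine control for full effect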
Target sequence (P35561 whole entry, looked up): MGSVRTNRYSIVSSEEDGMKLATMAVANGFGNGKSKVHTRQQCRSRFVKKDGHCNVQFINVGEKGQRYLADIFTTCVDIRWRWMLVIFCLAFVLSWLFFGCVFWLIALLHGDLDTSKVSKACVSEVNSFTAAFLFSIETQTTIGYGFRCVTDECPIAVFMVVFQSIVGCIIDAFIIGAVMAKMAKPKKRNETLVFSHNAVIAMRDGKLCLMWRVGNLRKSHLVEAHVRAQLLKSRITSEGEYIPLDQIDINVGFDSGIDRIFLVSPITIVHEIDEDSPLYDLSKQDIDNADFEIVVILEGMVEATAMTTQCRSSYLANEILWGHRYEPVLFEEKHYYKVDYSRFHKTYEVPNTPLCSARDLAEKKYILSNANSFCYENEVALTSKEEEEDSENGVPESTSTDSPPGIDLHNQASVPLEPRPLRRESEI
HEK293 Tl ctr – second check of KCNK9 modulator effects in non-induced HEK293 cells; shares compounds with KCNK9 inh; FluxOR thallium flux; inhibition, % at 10 µM; 40% of 4,900 active; AID 492997;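 active = thallium signal drop beyond 5 SD of the untreated control mean, on both duplicate plates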;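 note: plate controls were buffer only IC0 wells for no effect and SID17386958 at its maximal inhibitory level for full effect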
* marks the source's active call; other numbers are inactive results; i = inactive; nt = not tested or not shown.

SMILES	hERG protect	KCNK9 inh	KCNK3 block	KCNQ1 block	KCNQ1 pot	Cl transport mod	KCNK9 inh conf	Kir2-1 spec	HEK293 Tl ctr
COc1cccc(/C=N/NC(=O)c2nc(-c3ccccc3)cc(-c3ccccc3)n2)c1	-20.2	-8.54*	i	i	i	0.581	34.0%*	i	i
SC(COCc1ccccc1)CN1CCN(Cc2ccc3c(c2)OCO3)CC1 (stereo not drawn)	-12.6	i	i	i	i	3.32	i	i	i
O=C(Cn1c(=O)n(Cc2ccco2)c(=O)c2c3c(sc21)CCCCC3)Nc1ccccc1	1.4	i	i	6*	i	-0.753	i	i	34.0%*
Cc1cc(C)n(S(=O)(=O)c2ccc3oc(=O)ccc3c2)n1	-3.2	i	i	i	i	nt	nt	nt	nt
O=C(NCc1cccnc1)Nc1ccccc1C(F)(F)F	-6.2	i	i	i	i	nt	nt	nt	nt
COc1ccc(NC(=O)CC2C(=O)N(C)C(=S)N2CCc2ccc(F)cc2)cc1 (stereo not drawn)	-8.3	i	i	i	i	-1.03	nt	nt	nt
O=C(CN1CCN(c2ccccn2)CC1)Nc1ccc([N+](=O)[O-])cc1C(=O)Nc1ccccc1F	0.5	i	i	i	i	nt	nt	nt	nt
Cc1cccc(NC(=O)CN2CCc3cc4c(cc3C2C)OCCCO4)c1 (stereo not drawn)	-13.1	i	i	i	i	nt	i	i	i
COc1cccc(Oc2ccc(C(F)(F)F)cc2N)c1	-11.6	-8.45*	i	i	i	-0.202	54.5%*	i	32.5%*
COc1ccc(C(=O)C2CCCN(Cc3ccc4nonc4c3)C2)cc1OC (stereo not drawn)	-4.8	i	i	i	i	0.16	nt	nt	nt
CCN(CC)CCCCCCCCOC(=O)c1cc(OC)c(OC)c(OC)c1	nt	nt	i	nt	nt	nt	nt	nt	nt
CCOC(=O)c1c(NC(=O)CSc2nnc(C)s2)sc2c1CCC(C)C2 (stereo not drawn)	-13.2	-9.77*	i	i	i	-0.0601	i	i	52.0%*
CC1Oc2cc3oc4c(O)c(O)ccc4c(=O)c3c(O)c2C1(C)C (stereo not drawn)	-17.4	i	i	10*	i	nt	i	i	i
CCN1/C(=C/C=C/c2sc3ccccc3[n+]2CC)Sc2ccccc21	-20.6	-24.1*	-13.2*	i	i	nt	i	i	i
CC(NC(=O)C1=CC=CN2CCS(=O)(=O)N=C12)c1ccc(Cl)c(Cl)c1 (stereo not drawn)	nt	nt	i	nt	nt	nt	nt	nt	nt
O=C(N/N=C/c1ccccn1)c1cccc(NC(=O)c2ccccc2Cl)c1	-3.8	i	i	i	i	nt	nt	nt	nt
CCC(CC)C(=O)Oc1c(C(=O)N(C)C)cccc1-c1ccccc1	nt	nt	i	nt	nt	nt	nt	nt	nt
Cc1cccc(C(=O)N2N=C(c3ccc(NS(C)(=O)=O)cc3)CC2c2cccs2)c1 (stereo not drawn)	-12.4	i	i	i	i	nt	nt	nt	nt
Cc1ccc2c(c1)N(CCC(=O)NC1CCCCC1C)C(=O)CO2 (stereo not drawn)	-9.2	i	i	i	i	nt	i	i	i
CCOc1cc(N2CCOCC2)c(OCC)cc1NC(=O)c1ccc(OC)c(S(=O)(=O)N2CCOCC2)c1	nt	nt	i	nt	nt	nt	nt	nt	nt
CCc1ccccc1NC(=S)NN	-9.4	i	nt	i	i	-0.391	nt	nt	nt
O=C(Nc1cccc(F)c1)/C(=C/c1ccco1)NC(=O)c1ccco1	-11.1	i	i	i	i	nt	nt	nt	nt
Nc1c(C(=O)c2ccccc2)sc(Nc2ccccc2)c1S(=O)(=O)c1ccccc1	-15.1	i	i	i	i	1.19	i	i	i
CCCn1c(-c2ccncc2)n[nH]c1=S	-1.8	i	i	i	i	nt	nt	nt	nt
CCCCCCCn1c2c(c(=N)c3ccccc31)CCC2	-31.2	-10.1*	-11.3*	i	i	-0.454	47.0%*	77.0%*	i
SMILES	hERG protect	KCNK9 inh	KCNK3 block	KCNQ1 block	KCNQ1 pot	Cl transport mod	KCNK9 inh conf	Kir2-1 spec	HEK293 Tl ctr
Cc1cn(CC(=O)N[C@H](C)c2cccc3ccccc23)c(=O)[nH]c1=O	nt	nt	i	nt	nt	nt	nt	nt	nt
COc1ccc(-n2cnc(=S)[nH]c2=S)cc1	nt	nt	i	nt	nt	nt	nt	nt	nt
O=C1c2[nH]nc(-c3ccccc3O)c2C(c2cccc(O)c2)N1Cc1ccco1 (stereo not drawn)	-14.7	-8.43*	i	i	i	-0.842	25.5%*	i	30.5%*
COCc1ccc(C(=O)N(C)C2CCCN(Cc3ccccc3F)C2)o1 (stereo not drawn)	-14.5	i	i	i	i	nt	nt	nt	nt
CC(C)(C)N1C(=O)[C@H]2[C@@H](c3ccc(Br)cc3)N3C(=O)N(c4cccc(Cl)c4)C(=O)[C@@]3(Cc3ccccc3)[C@H]2C1=O	-5.4	-8.44*	i	i	i	nt	i	i	26.0%*
Cc1ccc(Nc2nc(Nc3ccc(C)cc3)nc(SC3=NCCS3)n2)cc1	-7.8	i	i	i	i	nt	nt	nt	nt
C=C(c1ccc(O)cc1)c1ccc(O)cc1	-18.2	-11.2*	i	i	i	-0.194	46.5%*	i	i
Cc1ccc(C(=O)N/N=C2\SCC(=O)N2c2cc(C)ccc2C)cc1	-11.3	i	i	i	i	-1.86	i	i	i
O=c1cc(CSc2nnc(Nc3ccccc3)s2)nc2sccn12	nt	nt	i	nt	nt	-0.682	nt	nt	nt
Cc1nc(SCC(=O)Nc2ccccc2Cl)oc1C	-5.7	i	i	i	i	nt	nt	nt	nt
CCOC(=O)c1[nH]ncc1CN1CCCC(C(=O)c2cccc(OC(C)C)c2)C1 (stereo not drawn)	-14.1	i	i	i	i	-0.677	nt	nt	nt
O=C1C[C@@H]2c3c(cccc3CN1Cc1ccccc1Br)C[C@@H](O)[C@H]2O	nt	nt	i	nt	nt	nt	nt	nt	nt
COc1ccccc1NC(=O)NCCCCc1ccccc1	-3.7	i	i	i	i	nt	nt	nt	nt
COc1cccc(OC)c1C(=O)Nc1cccc(NC(=O)c2cccs2)c1	-9.8	-10.6*	i	i	i	nt	50.0%*	i	28.5%*
Cc1ccc(C(=O)COC(=O)C2CC3CCCC(C2)C3=O)cc1[N+](=O)[O-] (stereo not drawn)	-8.8	i	i	i	i	nt	nt	nt	nt
CSCC[C@H](NC(=O)Cc1c(C)c2c(cc(C)c3c(C)coc32)oc1=O)C(=O)O	-1.7	i	i	i	i	nt	nt	nt	nt
